Like-named read-outs stand apart in the source and are kept apart here.
What was measured:
C. difficile spores [1] = assay: In vitro C. difficile spore germination assay; type: cell-based, Clostridioides difficile
[2] = Interaction with cholestyramine resin in vitro and recovery from the resin; type: physicochemical; settings: for Binding to cholestyramine resin in vitro: 20 mg/ml cholestyramine, overnight, 37°C
CYP3A4 = CYP3A4 (Homo sapiens, UniProt P08684); assay: Vivid CYP3A4 Green screening assay with P450 BACULOSOMES
[3] = system: C. difficile strain 630 spores; assay: Prevention of murine CDI after C. difficile spore challenge; type: in vivo, mice; settings: 50 mg/kg oral gavage, three doses; for Time to clinical endpoint: clinical endpoint > 6 on CDI severity scale; for CDI signs in spore-challenged mice: 10^8 CFU spores
[4] = Fecal excretion of CamSA and mSA after oral CamSA in cpx and non-cpx mice; type: in vivo
[5] = CamSA and mSA in liver, blood, kidney and chyme after oral CamSA; type: in vivo, mice; settings: for Highest concentration found in the liver: 50 mg/kg oral CamSA, calculated; for Amount recovered from chyme as fraction of total dosed CamSA: all five time points together; for Total administered CamSA recovered from feces, organs and chyme: semi-quantitative
[6] = 24 hours, both conditions; cited from earlier work
C. difficile [7] = settings: cited from earlier work
Bifidobacterium longum = settings: 24 hours, pure culture; cited from earlier work
[8] = system: murine GI microbiota (feces); assay: Metabolism of CamSA by fecal microbiota; type: in vitro ADME, mice
C. difficile [9] = settings: cited from earlier work; remark: listed apart in the source
[10] = Effect of cholestyramine feed on CamSA in liver of cpx mice; type: in vivo; settings: 22 hours post-CamSA
Method in brief: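 Cefoperazone-treated mice, individually housed, were fed chow with 4% w/w (n=3) or 0% w/w (n=4) cholestyramine from 24 h before test compound dosing until the end. At 22 h post-dose, livers with attached gallbladders were harvested, stored at −20 °C, then homogenised. Acetonitrile was added to precipitate protein, and samples were centrifuged and filtered (0.2 μm). Analysis was by RP-HPLC-MS on a PSDVB column with isocratic 40% ACN, 5 mM ammonium acetate, 0.1% formic acid.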

Lactobacillus gasseri = settings: 24 hours, pure culture; cited from earlier work
C. difficile spores [11] = settings: in vitro and in vivo; cited from earlier work
Caco-2 monolayers = settings: cited from earlier work

Sequence of CYP3A4 (P08684 whole entry): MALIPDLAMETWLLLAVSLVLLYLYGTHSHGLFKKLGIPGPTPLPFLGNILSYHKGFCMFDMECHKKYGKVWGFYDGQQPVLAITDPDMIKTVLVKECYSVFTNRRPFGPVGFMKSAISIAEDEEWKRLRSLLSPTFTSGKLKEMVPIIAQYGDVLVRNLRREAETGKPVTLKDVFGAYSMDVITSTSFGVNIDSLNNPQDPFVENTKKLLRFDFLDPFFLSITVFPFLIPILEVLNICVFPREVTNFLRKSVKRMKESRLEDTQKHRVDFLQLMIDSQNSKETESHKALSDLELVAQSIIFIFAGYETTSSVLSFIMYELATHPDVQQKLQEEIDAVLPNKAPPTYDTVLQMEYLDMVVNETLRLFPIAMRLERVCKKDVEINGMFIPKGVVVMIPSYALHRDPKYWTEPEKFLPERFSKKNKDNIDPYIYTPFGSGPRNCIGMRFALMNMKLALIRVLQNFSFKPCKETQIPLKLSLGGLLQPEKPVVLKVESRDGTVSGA

Nc1cccc(S(=O)(=O)O)c1 [mSA, metanilic acid]
Effect on C. difficile spore germination in vitro (C. difficile spores [1]): neither induced nor inhibited | Binding to cholestyramine resin in vitro [2]: bound completely | Reversibility of binding to cholestyramine ([2]; stripping under strong acidic conditions): irreversible | IC50 (CYP3A4): 17.5 ± 1.1 mM | Time to clinical endpoint [3]: ≤ 48 hours post-challenge | Detection in feces ([4]; cpx mice, any time point): not observed | Amount recovered from feces relative to CamSA from the same animals (higher) ([4]; non-cpx mice): approximately 40 fold | Time of first large peak in feces ([4]; non-cpx mice, after CamSA administration): ≤ 12 h | Highest concentration found in the liver [5]: approximately 20 μM | Detection in kidney ([5]; cpx mice): detected | Detection in blood ([5]; cpx mice, any time point): unable to detect | Amount recovered from chyme relative to amount recovered from feces ([5]; non-cpx mice): about 85% | Detection in blood ([5]; non-cpx mice): only detected in blood at the 22-hour time point | Detection in kidney ([5]; non-cpx mice): only detected in kidney at the 12-hour time point | Amount recovered from chyme as fraction of total dosed CamSA ([5]; non-cpx mice, detected as mSA): 13%

C[C@H](CCC(=O)Nc1cccc(S(=O)(=O)O)c1)[C@H]1CC[C@H]2[C@@H]3[C@H](O)C[C@@H]4C[C@H](O)CC[C@]4(C)[C@H]3CC[C@]12C [12-deoxy-CamSA]
CDI severity score [3]: > 6 | Time to clinical endpoint [3]: 48 hours post-challenge

C[C@H](CCC(=O)[O-])[C@H]1CC[C@H]2[C@@H]3[C@H](O)C[C@@H]4C[C@H](O)CC[C@]4(C)[C@H]3C[C@H](O)[C@]12C.[Na+] [cholate, Sodium cholate, reference compound]
Effect on C. difficile spore germination in vitro (C. difficile spores [1]): could stimulate spore germination | Time to clinical endpoint [3]: ≤ 48 hours post-challenge

C[C@H](CCC(=O)Nc1cccc(S(=O)(=O)O)c1)[C@H]1CC[C@H]2[C@@H]3[C@H](O)C[C@@H]4C[C@H](O)CC[C@]4(C)[C@H]3C[C@H](O)[C@]12C [CamSA]
Binding to cholestyramine resin in vitro [2]: nearly complete sequestration | Recovery from cholestyramine resin ([2]; 0.5 N aqueous HCl, absence of feces): less than 1% | Recovery from cholestyramine resin ([2]; 0.5 N ethanolic HCl, absence of feces): up to 75% | Recovery from cholestyramine resin ([2]; 0.5 N ethanolic HCl, presence of fecal matter): less than 10% | Degradation in artificial gastric or intestinal juices [6]: no CamSA degradation was observed | IC50 (CYP3A4; read-out: IC50 on CYP3A4 activity, assuming inhibition of CYP3A4, triplicate): 0.62 ± 0.11 mM | Effect on mean time of death of infected animals (C. difficile [7]; CamSA alone): double the mean time of death | Prevention of CDI onset (C. difficile [7]; CamSA alone): unable to prevent the onset of CDI | Hamsters protected, no CDI symptoms a month post-challenge (C. difficile [7]; CamSA with sub-clinical doses of vancomycin): 70% | CDI signs in spore-challenged mice [3]: little to no signs of CDI | Retention of intact compound in the animal ([4]; antibiotic-treated mouse): 7 days post-administration | Start of CamSA excretion in feces ([4]; cpx mice): around 6 hours post-administration | Time of second fecal excretion maximum ([4]; cpx mice): 32 hours post-administration | Fraction of total dosed CamSA recovered from feces ([4]; cpx mice, 50 mg/kg oral, over a week): approximately 30% | Detection in feces ([4]; non-cpx mice): low levels of intact CamSA | Maximum amount recovered from feces at a single time point relative to cpx mice ([4]; non-cpx mice): four-fold lower | Fraction of total dosed drug recovered from feces, mSA plus CamSA ([4]; non-cpx mice, 50 mg/kg oral, over a week): approximately 15% | CamSA hydrolyzed (Bifidobacterium longum): approximately 80% | Hydrolysis of CamSA to cholate and mSA ([8]; GI microbiota of mice not treated with antibiotics): slowly hydrolyzed | Degradation of CamSA by recovered microbiota ([8]; feces collected one week after last antibiotic dose, data not shown): degraded CamSA at a similar rate as feces from animals that had never received antibiotics | Acute toxicity (C. difficile [9]; CamSA-treated mice): did not indicate any signs of acute toxicity or damage to GI tissue | Prevention of CDI symptoms (C. difficile [9]; single 50 mg/kg dose): completely prevent CDI symptoms | Detection in liver ([10]; 0% cholestyramine feed): detected CamSA from liver samples from three of the four mice | Detection in liver ([10]; 4% cholestyramine feed): unable to detect | Highest concentration found in the liver [5]: approximately 140 μM | Total administered CamSA recovered from feces, organs and chyme ([5]; cpx animals): approximately 40% | Detection in kidney ([5]; cpx mice): negligible amounts | Total amount recovered from liver relative to feces (less) ([5]; cpx mice): approximately 10 fold | Amount recovered from chyme as fraction of total dosed CamSA ([5]; cpx mice): 10% | Detection in blood ([5]; cpx mice, any time point): unable to detect | Time of peak hepatic concentration ([5]; cpx mice, one animal per time point): 22 h | CamSA and mSA recovered from chyme relative to blood (higher) ([5]; mouse, in vivo): 300 fold | CamSA and mSA recovered from chyme relative to other organs (higher) ([5]; mouse, in vivo): at least 10 fold | Total administered CamSA recovered from feces, organs and chyme ([5]; non-cpx animals): ~25% | Detection in blood ([5]; non-cpx mice): not detected | Total combined CamSA and mSA recovered from liver relative to feces (less) ([5]; non-cpx mice): approximately 10 fold | CamSA hydrolyzed (Lactobacillus gasseri): approximately 80% | Effect on taurocholate-mediated C. difficile spore germination (C. difficile spores [11]): potent inhibitor | Intestinal permeability (Caco-2 monolayers): limited intestinal permeability

C[C@H](CCC(=O)Nc1cccc(S(=O)(=O)O)c1)[C@H]1CC[C@H]2[C@@H]3CC[C@@H]4C[C@H](O)CC[C@]4(C)[C@H]3C[C@H](O)[C@]12C [7-deoxy-CamSA]
CDI signs in spore-challenged mice [3]: only moderate CDI signs
